Measured values from ChEMBL document CHEMBL1275447 (Antimicrob Agents Chemother, 2008).
≈ marks a conversion by molar mass, not a printed value.

How the values were obtained:
[1] = fT>MIC in neutropenic mouse infected with Pseudomonas aeruginosa isolate 931 at 500 mg administered as 4 hr infusion; format: functional
How it was run: (§1)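 Mouse fT>MIC was modelled with first-order one-compartment serum PK and 25.2% binding. Mice were neutropenic (cyclophosphamide) with uranyl nitrate renal impairment. Subcutaneous doses were 5.5, 2.25, 4.5, 4.5, 4.5, 4.5, 0.75, 0.375 mg/kg at 0, 0.5, 1.5, 2.5, 3.5, 4.5, 6, 7.5 h per 8-h interval over 24 h.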

[2] = fT>MIC in human infected with Pseudomonas aeruginosa isolate 988 at 500 mg administered as 4 hr infusion; format: functional
[3] = fT>MIC in human infected with Pseudomonas aeruginosa isolate 927 at 500 mg administered as 4 hr infusion; format: functional
Pseudomonas aeruginosa [4] = assay: Antibacterial activity against Pseudomonas aeruginosa isolate 931 by microdilution method; format: functional
How it was run: (§2)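 CLSI broth microdilution in cation-adjusted Mueller-Hinton broth (20–25 mg/liter Ca, 10–12.5 mg/liter Mg). Standard inoculum 10⁵ CFU/ml, incubated in ambient air. Clinical hospital isolates.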

[5] = fT>MIC in human infected with Pseudomonas aeruginosa isolate 1082 at 500 mg administered as 1 hr infusion; format: functional
Pseudomonas aeruginosa [6] = assay: Antibacterial activity against Pseudomonas aeruginosa isolate 993 by microdilution method; format: functional
Pseudomonas aeruginosa [7] = assay: Antibacterial activity against Pseudomonas aeruginosa isolate 1058 by microdilution method; format: functional
[8] = AUC (0 to 24 hrs) in Pseudomonas aeruginosa ATCC 27853 infected neutropenic ICR mouse at 50 mg/kg, sc administered as single dose 2 hrs postinfection; format: ADME, organism-based; set-up: time < 24 hr, dose 50 mg/kg, route subcutaneous; conditions: plasma
How it was run: (§3)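 Neutropenic mice (cyclophosphamide ip 150 and 100 mg/kg, 4 and 1 days before inoculation) with uranyl nitrate 5 mg/kg ip 3 days before, for renal impairment. Thigh infection with ATCC 27853 at 10⁶ CFU/ml, 0.1 ml per thigh. Single sc doses 2 h later. Intracardiac blood from 6–12 mice per time point, eight time points over 4 h. Serum assayed by HPLC (linear 0.5–40 μg/ml). One-compartment first-order fit.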

[9] = fT>MIC in neutropenic mouse infected with Pseudomonas aeruginosa isolate 931 at 500 mg administered as 1 hr infusion; format: functional
How it was run: (§4)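 Free-drug time above MIC simulated from one-compartment mouse serum PK (25.2% protein binding). The mice were cyclophosphamide-neutropenic and uranyl nitrate-renally impaired. Regimen was subcutaneous 10, 15, 2.5, 1.25, 0.5, 0.25 mg/kg at 0, 0.5, 2.5, 4, 5.5, 7 h, repeated every 8 h over 24 h.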

[10] = fT>MIC in neutropenic mouse infected with Pseudomonas aeruginosa isolate 935 at 500 mg administered as 1 hr infusion; format: functional; how it was run: as §4
Pseudomonas aeruginosa [11] = assay: Antibacterial activity against Pseudomonas aeruginosa isolate 1050 by fractionation study; format: functional
[12] = fT>MIC in neutropenic mouse infected with Pseudomonas aeruginosa isolate 1006 at 500 mg administered as 4 hr infusion; format: functional
[13] = fT>MIC in human infected with Pseudomonas aeruginosa isolate 1036 at 500 mg administered as 4 hr infusion; format: functional
[14] = fT>MIC in neutropenic mouse infected with Pseudomonas aeruginosa isolate 988 at 500 mg administered as 4 hr infusion; format: functional; how it was run: as §1
[15] = fT>MIC in human infected with Pseudomonas aeruginosa isolate 993 at 500 mg administered as 4 hr infusion; format: functional
[16] = AUC in Pseudomonas aeruginosa ATCC 27853 infected neutropenic ICR mouse at 500 mg administered as 1 hr infusion; format: ADME, organism-based; conditions: plasma, iv
[17] = fT>MIC in neutropenic mouse infected with Pseudomonas aeruginosa isolate 944 at 500 mg administered as 4 hr infusion; format: functional; how it was run: as §1
[18] = fT>MIC in neutropenic mouse infected with Pseudomonas aeruginosa isolate 906 at 500 mg administered as 4 hr infusion; format: functional; how it was run: as §1
[19] = Clearance in Pseudomonas aeruginosa ATCC 27853 infected neutropenic ICR mouse at 50 mg/kg, sc administered as single dose 2 hrs postinfection; format: ADME, organism-based; set-up: dose 50 mg/kg, route subcutaneous; conditions: in vivo; how it was run: as §3
[20] = fT>MIC in neutropenic mouse infected with Pseudomonas aeruginosa isolate 906 at 500 mg administered as 1 hr infusion; format: functional; how it was run: as §4
[21] = AUC (0 to 24 hrs) in Pseudomonas aeruginosa ATCC 27853 infected neutropenic ICR mouse at 150 mg/kg, sc administered as single dose 2 hrs postinfection; format: ADME, organism-based; set-up: time < 24 hr, dose 150 mg/kg, route subcutaneous; conditions: plasma; how it was run: as §3
[22] = Cmax in Pseudomonas aeruginosa ATCC 27853 infected neutropenic ICR mouse at 150 mg/kg, sc administered as single dose 2 hrs postinfection by HPLC; format: ADME, organism-based; set-up: dose 150 mg/kg, route subcutaneous; conditions: in vivo; how it was run: as §3
[23] = fT>MIC in human infected with Pseudomonas aeruginosa isolate 993 at 500 mg administered as 1 hr infusion; format: functional
Pseudomonas aeruginosa [24] = assay: Antibacterial activity against Pseudomonas aeruginosa isolate 1060 by microdilution method; format: functional; how it was run: as §2
Pseudomonas aeruginosa [25] = assay: Antibacterial activity against Pseudomonas aeruginosa isolate 1052 by microdilution method; format: functional; how it was run: as §2
[26] = fT>MIC in neutropenic mouse infected with Pseudomonas aeruginosa isolate 886 at 500 mg administered as 1 hr infusion; format: functional; how it was run: as §4
[27] = fT>MIC in human infected with Pseudomonas aeruginosa isolate 1029 at 500 mg administered as 1 hr infusion; format: functional
[28] = fT>MIC in human infected with Pseudomonas aeruginosa isolate 979 at 500 mg administered as 4 hr infusion; format: functional
[29] = fT>MIC in neutropenic mouse infected with Pseudomonas aeruginosa isolate 1058 at 500 mg administered as 1 hr infusion; format: functional; how it was run: as §4

## C[C@@H](O)[C@H]1C(=O)N2C(C(=O)O)=C(S[C@@H]3CN[C@H](CNS(N)(=O)=O)C3)[C@H](C)[C@H]12 [DORIPENEM]
[1]
  fT>MIC: 52.5%
[2]
  fT>MIC: 0%
[3]
  fT>MIC: 0%
Pseudomonas aeruginosa [4]
  MIC: 4 µg/mL (≈ 9.51 µM)
[5]
  fT>MIC: 55%
Pseudomonas aeruginosa [6]
  MIC: 0.125 µg/mL (≈ 0.297 µM)
Pseudomonas aeruginosa [7]
  MIC: 2 µg/mL (≈ 4.76 µM)
[8]
  AUC(0-t) at 24 h: 62400 ng·h/mL
[9]
  fT>MIC: 30%
[10]
  fT>MIC: 55%
Pseudomonas aeruginosa [11]
  MIC: 4 µg/mL (≈ 9.51 µM)
[12]
  fT>MIC: 0%
[13]
  fT>MIC: 65%
[14]
  fT>MIC: 0%
[15]
  fT>MIC: 100%
[16]
  AUC at 1 h: 37600 ng·h/mL
[17]
  fT>MIC: 52.5%
[18]
  fT>MIC: 70%
[19]
  CL/F: 13.1 mL/min/kg
[20]
  fT>MIC: 42.5%
[21]
  AUC(0-t) at 24 h: 168000 ng·h/mL
[22]
  Cmax: 194 µg/mL
[23]
  fT>MIC: 100%
Pseudomonas aeruginosa [24]
  MIC: 4 µg/mL (≈ 9.51 µM)
Pseudomonas aeruginosa [25]
  MIC: 1 µg/mL (≈ 2.38 µM)
[26]
  fT>MIC: 90%
[27]
  fT>MIC: 100%
[28]
  fT>MIC: 65%
[29]
  fT>MIC: 42.5%
